pIC50, pKi: −log10 of the molar value.
How the values were obtained:
[1] = target: T1, Cysteinyl leukotriene receptor 1 (Cavia porcellus, UniProt Q2NNR5); experiment: Binding affinity against Cysteinyl leukotriene D4 receptor from guinea pig lung was determined using [3H]-LTD4 (0.2 nM)
T1 sequence (Q2NNR5 whole entry): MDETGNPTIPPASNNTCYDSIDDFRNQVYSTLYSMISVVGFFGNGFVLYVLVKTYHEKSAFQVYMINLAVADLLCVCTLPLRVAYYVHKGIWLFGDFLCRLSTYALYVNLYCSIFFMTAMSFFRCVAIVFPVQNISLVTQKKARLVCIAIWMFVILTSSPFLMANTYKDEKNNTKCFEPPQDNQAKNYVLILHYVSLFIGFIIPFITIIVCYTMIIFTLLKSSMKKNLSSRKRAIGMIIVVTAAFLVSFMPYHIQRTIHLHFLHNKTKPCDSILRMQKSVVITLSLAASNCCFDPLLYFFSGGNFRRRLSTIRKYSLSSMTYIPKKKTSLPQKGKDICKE
Outline: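 Guinea pig lung membranes were used in a radioligand competition assay against 0.2 nM [3H]LTD4, with compounds at multiple concentrations. IC50 was determined graphically and converted to Ki. Values are means ± SEM of N separate experiments.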

Cavia porcellus [2] = organism: Cavia porcellus; experiment: Inhibition of LTC4-induced contractions from guinea pig peripheral lung strips; format: functional
Outline: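 Guinea pig peripheral lung strips were contracted with 0.2 nM LTC4, and inhibition was measured. IC50 was determined graphically; values are means ± SEM of N separate experiments.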

Cavia porcellus [3] = organism: Cavia porcellus; experiment: Oral activity expressed as percent inhibition in LTD4-induced wheal assay in guinea pig at 18 uM; format: functional; settings: in the assay text read “18 mg/kg” for “18 uM”
Outline: (§1)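 In guinea pigs, compounds were given orally 1 h before intradermal injection of 100 ng LTD4, and wheal inhibition was measured. Five animals were used per dose. ED50 was determined from at least three doses; single doses are reported as % inhibition in mg/kg.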

Cavia porcellus [4] = organism: Cavia porcellus; experiment: Oral activity expressed as percent inhibition in leukotriene mediated anaphylaxis assay in guinea pig at 30 uM; format: functional
Outline: (§2)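 Guinea pigs immunized with ovalbumin were pretreated with pyrilamine, propranolol and indomethacin. Compounds were given orally 1 h before aerosol antigen challenge. Six animals were used per dose. ED50 was determined from at least three doses; single doses are reported as % inhibition in mg/kg.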

Cavia porcellus [5] = organism: Cavia porcellus; experiment: Oral activity expressed as effective dose in leukotriene mediated anaphylaxis assay in guinea pig; format: functional; outline: as §2
Cavia porcellus [6] = organism: Cavia porcellus; experiment: Oral activity expressed as percent inhibition in LTD4-induced wheal assay in guinea pig at 9 uM; format: functional; outline: as §1
Cavia porcellus [7] = organism: Cavia porcellus; experiment: Oral activity expressed as effective dose in LTD4-induced wheal assay in guinea pig; format: functional; outline: as §1
Cavia porcellus [8] = organism: Cavia porcellus; experiment: Oral activity expressed as percent inhibition in leukotriene mediated anaphylaxis assay in guinea pig at 10 uM; format: functional; outline: as §2
Cavia porcellus [9] = organism: Cavia porcellus; experiment: Oral activity expressed as percent inhibition in LTD4-induced wheal assay in guinea pig at 13 uM; format: functional
Cavia porcellus [10] = organism: Cavia porcellus; experiment: Inhibits leukotriene mediated anaphylaxis in guinea pig at 60 uM concentration; format: functional; outline: as §2
Cavia porcellus [11] = organism: Cavia porcellus; experiment: Inhibits leukotriene D4 in guinea pig by wheal essay at 9 uM concentration; format: functional; outline: as §1
[12] = target: T1, Cysteinyl leukotriene receptor 1; experiment: Binding affinity against Cysteinyl leukotriene D4 receptor from guinea pig trachea using [3H]LTD4; settings: read-out: pA2 (converted)
[13] = target: T2, Cysteinyl leukotriene receptor 1 (Cavia porcellus) (UniProt Q2NNR5); experiment: Binding affinity against Cysteinyl leukotriene D4 receptor from guinea pig lung was determined using [3H]LTD4 (0.2 nM) at compound concentration of 1 uM
T2 sequence (whole entry): T1 sequence (Q2NNR5 whole entry)

Cavia porcellus [14] = organism: Cavia porcellus; experiment: Oral activity expressed as percent inhibition in LTD4-induced wheal assay in guinea pig at 3 uM; format: functional; outline: as §1
[15] = target: T1, Cysteinyl leukotriene receptor 1; experiment: Binding affinity against Cysteinyl leukotriene D4 receptor from guinea pig lung was determined using [3H]LTD4
Outline: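 Guinea pig lung membranes; competition against 0.2 nM [3H]LTD4 with test compounds at multiple concentrations. IC50 was determined graphically and converted to Ki. Values are means ± SEM of N separate experiments.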

[16] = target: T1, Cysteinyl leukotriene receptor 1; experiment: Inhibitory concentration of compound against binding of Cysteinyl leukotriene D4 receptor from guinea pig lung using [3H]LTD4

| Structure (SMILES) | pKi [1] | pIC50 (Cavia porcellus [2]) | Inhibition (Cavia porcellus [4]) [%] | also measured |
| --- | --- | --- | --- | --- |
| c1cc(OCc2ccc(OCc3nn[nH]n3)cc2)cc(OCc2ccc3ccccc3n2)c1 | 8.66 | 8.10 | 82 | Inhibition (Cavia porcellus [3]): 59% |
| c1ccc2nc(COc3ccc(OCc4ccc(Cc5nnn[nH]5)cc4)cc3)ccc2c1 | 8.07 | 7.92 |  | ED50 (Cavia porcellus [5]): 30 mg/kg; Inhibition (Cavia porcellus [6]): 34% |
| c1cc(CCc2cccc(-c3nn[nH]n3)c2)cc(OCc2ccc3ccccc3n2)c1 | 7.77 | 7.70 |  | ED50 (Cavia porcellus [5]): 24 mg/kg; Inhibition (Cavia porcellus [3]): 44% |
| c1cc(COc2ccc(OCc3ccc4ccccc4n3)cc2)cc(Cc2nnn[nH]2)c1 | 8.10 | 7.47 |  | Inhibition (Cavia porcellus [8]): 64%; ED50 (Cavia porcellus [7]): 3 mg/kg |
| c1cc(COc2ccc(OCc3ccc4ccccc4n3)cc2)cc(OCc2nn[nH]n2)c1 | 8.10 | 8.05 | 27 | ED50 (Cavia porcellus [7]): 2.8 mg/kg |
| COc1cc(OCc2ccc(OCc3ccc4ccccc4n3)cc2)cc(-c2nn[nH]n2)c1 | 8.12 | 7.89 |  | Inhibition (Cavia porcellus [9]): 26% |
| c1cc(COc2ccc(-c3nn[nH]n3)cc2)cc(OCc2ccc3ccccc3n2)c1 | 8.54 | 7.85 | -9 |  |
| c1cc(OCc2ccc3ccccc3n2)cc(OCc2ccccc2OCc2nn[nH]n2)c1 | 7.77 | 7.57 |  | ED50 (Cavia porcellus [5]): 10 mg/kg; Inhibition (Cavia porcellus [3]): 42% |
| CN(C)C(=O)CCSC(SCCC(=O)O)c1cccc(/C=C/c2ccc3ccc(Cl)cc3n2)c1 (centres undefined) [MK-571] |  |  |  | Kb [12]: 1 nM |
| c1cc(OCc2cccc(-c3nn[nH]n3)c2)cc(OCc2ccc3ccccc3n2)c1 | 7.80 |  | 83 | Inhibition (Cavia porcellus [3]): 45% |
| c1ccc(OCc2nn[nH]n2)c(COc2ccc(OCc3ccc4ccccc4n3)cc2)c1 | 8.68 | 8.38 |  | Inhibition (Cavia porcellus [8]): 61%; Inhibition (Cavia porcellus [14]): 45% |
| COc1cc(-c2nn[nH]n2)ccc1OCc1ccc(OCc2ccc3ccccc3n2)cc1 | 7.66 |  |  |  |
| c1cc(OCc2ccc3ccccc3n2)cc(OCc2ccccc2Cc2nnn[nH]2)c1 | 7.92 | 8.02 | 75 | Inhibition (Cavia porcellus [3]): 17% |
| Clc1ccc2ccc(COc3ccc(OCc4ccccc4Cc4nnn[nH]4)cc3)nc2c1 | 8.60 |  |  |  |
| c1cc(COc2ccc(OCc3ccc4ccccc4n3)cc2)cc(-c2nn[nH]n2)c1 | 8.66 | 8.70 |  | Inhibition (Cavia porcellus [8]): 33%; ED50 (Cavia porcellus [7]): 2 mg/kg |
| COc1cc(COc2cccc(OCc3ccc4ccccc4n3)c2)cc(-c2nn[nH]n2)c1 | 8.15 | 8.20 |  | Inhibition (Cavia porcellus [8]): 17%; ED50 (Cavia porcellus [7]): 38 mg/kg |
| C(=C\c1cccc(-c2nn[nH]n2)c1)/c1cccc(OCc2ccc3ccccc3n2)c1 | 8.07 | 7.70 |  | Inhibition (Cavia porcellus [14]): 15% |
| c1ccc2nc(COc3ccc(COc4ccc(-c5nn[nH]n5)cc4)cc3)ccc2c1 | 7.51 | 7.36 | 64 | ED50 (Cavia porcellus [7]): 8 mg/kg |
| O=S(=O)(Nc1cccc(OCc2ccc3ccccc3n2)c1)C(F)(F)F [RITOLUKAST] |  |  |  | pKi [15]: 7.46 |
| O=C(O)c1ccccc1Nc1cccc(OCc2ccc3ccccc3n2)c1 [SR-2640] |  |  |  | pIC50 [16]: 7.64 |

More lines, main results first:

| pKi [1] | pIC50 (Cavia porcellus [2]) | Structure (SMILES) | Inhibition (Cavia porcellus [4]) [%] | also measured |
| --- | --- | --- | --- | --- |
| 8.28 | 7.70 | c1cc(COc2cccc(-c3nn[nH]n3)c2)cc(OCc2ccc3ccccc3n2)c1 | 45 | ED50 (Cavia porcellus [7]): 28 mg/kg |
| 8.10 | 7.80 | COC(=O)c1ccc(COc2cccc(OCc3ccc4ccccc4n3)c2)c(OCc2nn[nH]n2)c1 | 9 |  |
| 8.60 |  | Clc1ccc2ccc(/C=C/c3ccc(OCc4ccccc4Cc4nnn[nH]4)cc3)nc2c1 |  |  |
| 7.80 | 7.44 | COc1cc(-c2nn[nH]n2)ccc1OCc1cccc(OCc2ccc3ccccc3n2)c1 | 9 |  |
| 7.40 | 7.00 | O=C(O)c1cccc(COc2cccc(OCc3ccc4ccccc4n3)c2)c1 |  | Inhibition (Cavia porcellus [10]): 60%; Inhibition (Cavia porcellus [11]): 7% |
| 7.89 | 7.62 | c1cc(OCc2cccc(OCc3nn[nH]n3)c2)cc(OCc2ccc3ccccc3n2)c1 | 64 | Inhibition (Cavia porcellus [3]): 37% |
| 8.47 |  | C(=C\c1ccc2ccccc2n1)/c1ccc(OCc2ccccc2Cc2nnn[nH]2)cc1 |  | Inhibition (Cavia porcellus [8]): 80% |
| 8.52 | 8.57 | c1ccc(Cc2nn[nH]n2)c(COc2ccc(OCc3ccc4ccccc4n3)cc2)c1 [RG-12525] |  | ED50 (Cavia porcellus [5]): 2.2 mg/kg; Kb [13]: 3 nM; ED50 (Cavia porcellus [7]): 4.9 mg/kg |
| 8.37 | 8.05 | COc1cc(-c2nn[nH]n2)ccc1COc1cccc(OCc2ccc3ccccc3n2)c1 | 45 | Inhibition (Cavia porcellus [6]): 22% |
| 8.00 |  | COc1cc(OCc2cccc(OCc3ccc4ccccc4n3)c2)cc(-c2nnn[nH]2)c1 |  |  |
| 8.00 | 7.92 | c1cc(COc2cccc(OCc3ccc4ccccc4n3)c2)cc(Cc2nnn[nH]2)c1 |  | ED50 (Cavia porcellus [5]): 10 mg/kg; ED50 (Cavia porcellus [7]): 1.8 mg/kg |
| 8.14 | 7.70 | c1cc(OCc2ccc(Cc3nnn[nH]3)cc2)cc(OCc2ccc3ccccc3n2)c1 |  | ED50 (Cavia porcellus [5]): 30 mg/kg; ED50 (Cavia porcellus [7]): 6.8 mg/kg |
| 8.00 | 7.92 | c1cc(OCc2ccc(-c3nnn[nH]3)cc2)cc(OCc2ccc3ccccc3n2)c1 |  | ED50 (Cavia porcellus [5]): 10 mg/kg; ED50 (Cavia porcellus [7]): 6.5 mg/kg |
| 7.70 | 7.72 | c1cc(OCc2ccc3ccccc3n2)cc(OCc2ccccc2-c2nnn[nH]2)c1 |  |  |
| 7.05 | 7.12 | O=C(O)c1ccc(COc2cccc(OCc3ccc4ccccc4n3)c2)cc1 |  |  |
|  | 6.03 | CCCc1c(OCC(O)COc2ccc3c(=O)cc(C(=O)O)oc3c2CCC)ccc(C(C)=O)c1O (centres undefined) [FPL-55712] |  |  |
